Assay results published in ChEMBL document CHEMBL1687916, “Non-nucleoside inhibitors of human adenosine kinase: synthesis, molecular modeling, and biological studies” (J Med Chem, 2011).
Calls of active or inactive are those of the source. No cut-off for these calls is given here.

What was measured:
HeLa S3 (Homo sapiens) [1] = test: Growth inhibition of human HeLaS-3 cells pretreated for 2 days measured after 24 hrs of compound wash out by Burker cell counter
HeLa S3 [2] = test: Cytostatic activity against human HeLaS3 cells at 40 uM after 24 to 48 hrs compound added for every 24 hrs; type: functional, cell-based
How it was run: (§1)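 Cells (8 × 10^4) grown at 37 C in DMEM with 10% fetal calf serum, 5 mM L-glutamine and 50 μg/mL gentamycin, with or without 40 μM compound for 3 days. Medium and compound were replaced daily. Cultures were counted every day after trypsinization.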

K562 [3] = test: Cytotoxicity against human K562 cells assessed as dead cells after 7 days by Burker cell counter; type: functional, cell-based
How it was run: (§2)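 K562 cells in RPMI 1640 with 10% fetal calf serum, seeded at 5000 cells/mL and held 15 h at 37 C in 5% CO2. Serial compound dilutions were added and cells incubated 7 days. Aliquots were mixed with 0.5% trypan blue; unstained and blue cells were counted on a Bürker chamber. Triplicate points, each count averaged from four determinations.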

Adenosine kinase = Adenosine kinase (Homo sapiens, UniProt P55263); test: Inhibition of human adenosine kinase; details: read-out: IC50
Chain of Adenosine kinase (P55263 whole entry): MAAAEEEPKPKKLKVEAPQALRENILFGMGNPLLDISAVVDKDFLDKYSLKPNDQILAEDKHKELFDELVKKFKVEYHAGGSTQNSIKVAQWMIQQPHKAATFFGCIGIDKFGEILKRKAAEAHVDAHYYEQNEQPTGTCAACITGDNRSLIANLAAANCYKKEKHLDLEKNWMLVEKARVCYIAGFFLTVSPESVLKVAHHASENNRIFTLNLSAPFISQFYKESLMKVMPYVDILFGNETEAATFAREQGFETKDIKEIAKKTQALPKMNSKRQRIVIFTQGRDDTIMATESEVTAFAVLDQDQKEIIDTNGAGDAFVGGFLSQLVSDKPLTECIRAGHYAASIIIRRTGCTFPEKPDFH

K562 [4] = test: Growth inhibition of human K562 cells after 7 days by Burker cell counter; type: functional; details: K562, 168 h
How it was run: as §2

[5] = Cellular permeability in human HeLaS3 cells assessed as level of [3H]AMP produced at 2.5 to 25 uM by scintillation counter; type: ADME, cell-based; details: hela s3, 25 µM
How it was run: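 HeLaS-3 cells grown in DMEM with fetal calf serum at 37 C, trypsinized, then resuspended at 10^6 cells/mL in serum-free DMEM with compound and 3 μCi [3H]Ado (25 Ci/mmol) at 37 C. Samples taken at 0, 10, 20, 30 and 40 min were spotted on DE-81 filters and washed. [3H]AMP was measured by scintillation counting. Mean of three determinations.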

HeLa S3 [6] = test: Inhibition of RNA syntheses in human HeLaS3 cells assessed as inhibition of [3H]uridine incorporation after 40 mins by scintillation counter; type: functional, cell-based
How it was run: (§3)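 HeLaS-3 cells grown in DMEM with fetal calf serum, trypsinized, and resuspended at 10^6 cells/mL in serum-free DMEM at 37 C with 0, 10 or 50 μM compound plus 5 μCi [3H]thymidine (25 Ci/mmol) or [3H]uridine (22 Ci/mmol). Samples at 0-40 min were spotted on GF/C filters, washed in 5% TCA and ethanol, and acid-precipitable radioactivity counted. Mean of three determinations.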

NIH3T3 = test: Cytotoxicity against mouse 3T3 cells by phenyltetrazolium bromide assay; type: functional, cell-based
How it was run: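 Murine 3T3 fibroblasts; proliferation measured by MTT assay, with IC50 reported. Each value is the mean of three determinations; Student's t test, p < 0.05.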

HL-60 [7] = test: Induction of apoptosis in human HL60 cells assessed as DNA content at 100 uM after 48 hrs by flow cytometry relative to vehicle-treated; type: functional
How it was run: (§4)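 HL-60 cells treated with vehicle (0.1% DMSO) or 25-100 μM compound for 24, 48 or 72 h, harvested by centrifugation, PI-stained for 30 min at 37 C in the dark, and analysed by flow cytometry (10 000 gated events). Cells with under 2N DNA content were scored apoptotic. Three independent experiments.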

HL-60 [8] = test: Cytotoxicity against human HL60 cells after 72 hrs; type: functional, cell-based; details: HL-60, 72 h
How it was run: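 HL-60 cells (40 000/well) in RPMI-1640 with 10% FBS and penicillin/streptomycin, seeded for 24 h, then exposed to vehicle (0.1% DMSO) or a concentration range for 72 h. AlamarBlue (10% v/v) was added for 4.5 h at 37 C and fluorescence read at ex 544/em 590 nm. Viability is relative to vehicle control; IC50 from dose-response curves; three independent experiments.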

HeLa S3 [9] = test: Inhibition of DNA syntheses in human HeLaS3 cells assessed as [3H]thymidine incorporation at 50 uM after 40 mins by scintillation counter; type: functional, cell-based
How it was run: as §3

HeLa S3 [10] = test: Inhibition of DNA syntheses in human HeLaS3 cells assessed as [3H]thymidine incorporation at 10 uM after 40 mins by scintillation counter; type: functional, cell-based
How it was run: as §3

Homo sapiens = species on record: Homo sapiens; test: Cytostatic activity against human Cen3tel cells at 40 uM after 24 to 48 hrs compound added for every 24 hrs; type: functional, cell-based
How it was run: as §1

[11] = target: T1, Adenosine deaminase (Bos taurus) (UniProt P56658); test: Inhibition of bovine ADA at 100 uM by spectrophotometric analysis
T1 sequence (whole entry): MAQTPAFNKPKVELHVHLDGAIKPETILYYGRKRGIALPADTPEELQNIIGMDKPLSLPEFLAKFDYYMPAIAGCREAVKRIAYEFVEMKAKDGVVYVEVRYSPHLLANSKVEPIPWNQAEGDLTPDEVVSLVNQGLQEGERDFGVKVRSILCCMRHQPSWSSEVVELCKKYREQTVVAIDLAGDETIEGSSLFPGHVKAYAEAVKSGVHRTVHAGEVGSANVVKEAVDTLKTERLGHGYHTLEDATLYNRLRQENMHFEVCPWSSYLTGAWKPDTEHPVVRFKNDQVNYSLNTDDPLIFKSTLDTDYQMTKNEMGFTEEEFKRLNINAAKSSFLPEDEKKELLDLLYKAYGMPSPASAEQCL
How it was run: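 Adenosine deaminase assayed at 30 C with 50 μM Ado, 50 mM potassium phosphate pH 7.2 and 0.3 nM enzyme. Deamination was followed as A262 change over 2 min. Compound tested at 100 μM, with DMSO at most 4% final and a substrate-free blank. Percent inhibition from two determinations in triplicate.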

HeLa S3 (Homo sapiens) [12] = test: Growth inhibition of human HeLaS-3 cells pretreated for 2 days measured after 2 days of compound wash out by Burker cell counter
[13] = Metabolic stability of the compound in human HeLaS3 cell crude extract assessed as compound degradation measured upto 20 hrs pretreated at 40 uM for 3 days; type: ADME, cell-based; details: hela s3, 20 h
How it was run: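 HeLaS-3 cells cultured 3 days with 40 μM compound added fresh every 24 h; crude extract prepared by hypotonic Hepes buffer lysis, dounce homogenization and 10000g spin. Compound (1 mM) was incubated in extract at 37 C for 0, 1, 5 and 20 h, then lyophilized and extracted twice with cold MeOH. Remaining compound was quantified by reverse-phase HPLC.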

HL-60 [14] = test: Induction of apoptosis in human HL60 cells assessed as DNA content at 100 uM after 24 hrs by flow cytometry relative to vehicle-treated; type: functional
How it was run: as §4

HL-60 [15] = test: Induction of apoptosis in human HL60 cells assessed as DNA content at 50 uM after 24 hrs by flow cytometry relative to vehicle-treated control; type: functional
How it was run: as §4

- IC50 (Adenosine kinase): 1.2 µM
- Drug uptake [5]: Active
- inhibition [11]: 15%
- Stability [13]: Stable
Structure (SMILES): CCC1(c2ccc(CSc3ccccc3)cc2)Oc2ccccc2-n2cccc2C1=O (racemic)
- growth inhibition (GI) (HeLa S3 (Homo sapiens) [1]): Active
- Activity (HeLa S3 [2]): inactive
- Activity (K562 [3]): Not toxic
- GI50 (K562 [4]): 1 µM
- IC50 (HeLa S3 [6]): 50 µM
- IC50 (NIH3T3): 118 µM
- Activity (HL-60 [7]): 90%
- IC50 (HL-60 [8]): 34.2 µM
- Activity (HeLa S3 [9]): inactive
- Activity (HeLa S3 [10]): inactive
- Activity (Homo sapiens): inactive
- growth inhibition (GI) (HeLa S3 (Homo sapiens) [12]): inactive
- Activity (HL-60 [14]): 70%
- Activity (HL-60 [15]): 44%
